Test results reported in PMC11041979 (International Journal of Nanomedicine, 2024).
≈ marks a conversion by molar mass, not a printed value.

How the values were obtained:
[1] = Pharmacokinetics of MA in rats after oral gavage; format: in vivo, Sprague-Dawley rats
Method in brief: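 Male Sprague-Dawley rats (200 ± 20 g), acclimatised 1 week, fasted 12 h with free water. Test compound given by gavage at 20 mg/kg (2 mg/mL) as an aqueous suspension or as a saturated suspension in carbon-dot solution (stirred 20 min). Orbital blood drawn 5–1440 min into heparin. Plasma protein-precipitated with acetonitrile:acetic acid 9:1, isomangiferin internal standard, UHPLC-MS/MS. Mean ± SD.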

[2] = literature value; cited from earlier work
[3] = Water solubility assay; format: physicochemical
Method in brief: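 Saturated aqueous test-compound solutions were sonicated, centrifuged and diluted 10–500-fold. Carbon dots (3 mg/mL stock) were diluted to 10 levels, 1500–3.12 μg/mL. Samples were centrifuged at 10000 rpm for 10 min and filtered through 0.22 µm. HPLC used a C18 column at 30°C with 0.4% acetic acid water–acetonitrile 85:15 at 1.0 mL/min and detection at 318 nm. Calibration followed Chinese Pharmacopoeia methods.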

[4] = Sprague-Dawley, rat, plasma, po, 20 mg/kg

maximum concentration ([1]; MA, oral, preliminary rat pharmacokinetics): 200 ng
AUC(0-t) [1, 4]: 1.52 ± 2.64 ng·h/mL
Cmax [1, 4]: 0.201 ± 0.0314 ng/mL
Tmax [1, 4]: 4 ± 1.42 h
half-life [1, 4]: 3.27 ± 2.18 h
solubility of MA in water with MC-CDs ([3]; aqueous MC-CDs solution, MC-CDs concentration exceeding 100 μg/mL): increases significantly
solubility ([3]; water, thermodynamic from solid): 115 µg/mL (≈ 273 µM)
SMILES: O=c1c2cc(O)c(O)cc2oc2cc(O)c([C@@H]3O[C@H](CO)[C@@H](O)[C@H](O)[C@H]3O)c(O)c12 [MA, Mangiferin]
Tmax after oral administration [2]: about 267.49 ± 108.29 min
